Series [1] deals with Trypanosoma brucei brucei. As to the kind of experiment: Trypanocidal activity against Trypanosoma brucei brucei assessed as reduction in intracellular ATP production incubated for 72 hrs by CellTiter-Glo luminescent cell viability assay. It is filed as functional, organism-based. Put shortly:
(§1)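 Bloodstream trypanosomes in 96-well culture were exposed to compound in 5-fold serial dilutions from 25 µg/mL to 1.6 ng/mL for 72 h. Seeding and temperature: T. b. brucei, T. b. gambiense and T. b. rhodesiense at 5×10^3 cells/mL and 37 °C; T. evansi at 1×10^4 cells/mL and 37 °C; T. congolense at 2×10^5 cells/mL and 33 °C. Viability was read as intracellular ATP by CellTiter-Glo luminescence. Three replicates; IC50 calculated.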
(Cellular ATP, detected with luciferase, serves as a proxy for viable cell number.)

In another series the test system is Trypanosoma evansi. As to the kind of experiment: Trypanocidal activity against Trypanosoma evansi assessed as reduction in intracellular ATP production incubated for 72 hrs by CellTiter-Glo luminescent cell viability assay. Type of series: functional, organism-based. The method in brief:
as §1

Another series has as its system MDBK cells (Bos taurus). Kind of series: Cytotoxicity against bovine MDBK cells assessed as reduction in cell viability incubated for 72 hrs by CCK8 assay.
Series [2] relates to Trypanosoma brucei rhodesiense. As to the kind of experiment: Trypanocidal activity against Trypanosoma brucei rhodesiense assessed as reduction in intracellular ATP production incubated for 72 hrs by CellTiter-Glo luminescent cell viability assay. It is filed as functional, organism-based. The method in brief: as §1
In the next series the test system is Trypanosoma congolense. As to the kind of experiment: Trypanocidal activity against Trypanosoma congolense assessed as reduction in intracellular ATP production incubated for 72 hrs by CellTiter-Glo luminescent cell viability assay. Type of series: functional, organism-based. The method in brief:
as §1

The test system of series [3] is Trypanosoma brucei gambiense. As to the kind of experiment: Trypanocidal activity against Trypanosoma brucei gambiense assessed as reduction in intracellular ATP production incubated for 72 hrs by CellTiter-Glo luminescent cell viability assay. Type of series: functional, organism-based. Put shortly: as §1
Series [4] in a line: Selectivity index, ratio of IC50 for cytotoxicity against bovine MDBK cells to IC50 for Trypanocidal activity against Trypanosoma congolense.

pIC50: −log10 of the molar value.

In general, pIC50 refers to the IC50 on a negative log10 scale, so that one unit is a factor of ten.

For the molecule `COc1ccc(-c2cnc(-c3ccc(OC)cc3)o2)cc1`, the negative-log IC50 (pIC50) in series [1] is less than 4.05; in the series on Trypanosoma evansi, less than 4.05; in the series on MDBK cells (Bos taurus), less than 3.45; in series [2], less than 4.05; in the series on Trypanosoma congolense, less than 4.05; in series [3] it was less than 4.05.

Take `COc1ccccc1-c1cnc(-c2cccc(OC)c2OC)o1`: the negative logarithm of the IC50 (pIC50) was less than 4.10 in series [1]; less than 4.10 in the series with Trypanosoma evansi; less than 3.49 with MDBK cells (Bos taurus); less than 4.10 in series [2]; 6.11 in the series with Trypanosoma congolense; less than 4.10 in series [3]. Moreover, the selectivity ratio in series [4] is more than 414.

On to `COc1ccc(OC)c(-c2cnc(-c3ccccc3)o2)c1`, for which the pIC50 is less than 4.05 in series [1]; less than 4.05 in the series with Trypanosoma evansi; less than 3.45 in the series on MDBK cells (Bos taurus); less than 4.05 in series [2]; 4.81 in the series on Trypanosoma congolense; less than 4.05 in series [3]. Also, in series [4], the selectivity ratio was more than 23.

Take `CC1CS(=O)(=O)CCN1/N=C/c1ccc([N+](=O)[O-])o1` (stereo unspecified) [NIFURTIMOX]: the pIC50 in series [1] is 5.33; in the series on Trypanosoma evansi, 5.59; in series [2], 5.36; in the series on Trypanosoma congolense, 5.96.

Consider `COc1cccc(-c2ncc(-c3ccccc3O)o2)c1OC`, for which the pIC50 in series [1] is less than 4.08; in the series with Trypanosoma evansi it was less than 4.08; in the series with MDBK cells (Bos taurus), less than 3.47; in series [2], less than 4.08; with Trypanosoma congolense, less than 4.08; in series [3], less than 4.08.

Turning to `COc1ccccc1-c1cnc(-c2ccccc2OC)o1`, the negative logarithm of the IC50 (pIC50) was less than 4.05 in series [1]; less than 4.05 with Trypanosoma evansi; less than 3.45 in the series on MDBK cells (Bos taurus); less than 4.05 in series [2]; 5.55 in the series with Trypanosoma congolense; less than 4.05 in series [3]. The selectivity ratio in series [4] was more than 128.

As to `COc1ccc(OC)c(-c2cnc(-c3cccc(OC)c3OC)o2)c1`, the pIC50 was less than 4.14 in series [1]; less than 4.14 in the series with Trypanosoma evansi; less than 3.53 with MDBK cells (Bos taurus); less than 4.14 in series [2]; 5.80 in the series on Trypanosoma congolense; less than 4.14 in series [3]. In addition, the selectivity ratio in series [4] is more than 188.

For `COc1ccc(OC)c(-c2ncc(-c3ccccc3OC)o2)c1`, the negative-log IC50 (pIC50) in series [1] is less than 4.10; in the series on Trypanosoma evansi, less than 4.10; in the series on MDBK cells (Bos taurus) it was less than 3.49; in series [2], less than 4.10; in the series on Trypanosoma congolense, less than 4.10; in series [3], less than 4.10.

Regarding `COc1ccc(OC)c(-c2cnc(-c3cc(OC)ccc3OC)o2)c1`, the negative logarithm of the IC50 (pIC50) is less than 4.14 in series [1]; less than 4.14 in the series with Trypanosoma evansi; less than 3.53 in the series on MDBK cells (Bos taurus); less than 4.14 in series [2]; 5.54 with Trypanosoma congolense; less than 4.14 in series [3]. Besides, in series [4], the selectivity ratio is more than 100.

Take `Cc1ccc(C(=O)Nc2ccc(S(=O)(=O)O)c3cc(S(=O)(=O)O)cc(S(=O)(=O)O)c23)cc1NC(=O)c1cccc(NC(=O)Nc2cccc(C(=O)Nc3cc(C(=O)Nc4ccc(S(=O)(=O)O)c5cc(S(=O)(=O)O)cc(S(=O)(=O)O)c45)ccc3C)c2)c1` [SURAMIN]: the negative logarithm of the IC50 (pIC50) is 7.18 in series [1]; 6.42 in the series on Trypanosoma evansi; 7.12 in series [2]; 5.14 with Trypanosoma congolense; 7.19 in series [3].

With `COc1cccc(-c2ncc(-c3ccccc3NC(C)=O)o2)c1OC`, the negative-log IC50 (pIC50) in series [1] was less than 4.13; in the series on Trypanosoma evansi, less than 4.13; with MDBK cells (Bos taurus), less than 3.53; in series [2], less than 4.13; in the series on Trypanosoma congolense, 4.42; in series [3], less than 4.13. The selectivity ratio in series [4] was more than 7.8.

As for `CCOc1ccccc1-c1cnc(-c2cccc(OC)c2OC)o1`, the negative logarithm of the IC50 (pIC50) in series [1] is less than 4.11; with Trypanosoma evansi, less than 4.11; with MDBK cells (Bos taurus), less than 3.51; in series [2] it was less than 4.11; in the series on Trypanosoma congolense, 5.36; in series [3] it was less than 4.11. In series [4], the selectivity ratio is more than 69.
